KCNQ1 block: inhibitors of human KCNQ1 channel, primary screen, cell-based, thallium flux, high-throughput; B-score at 10 µM; CHO-K1 KCNQ1, FluxOR thallium flux fluorescence; stronger effect = higher value; Potassium voltage-gated channel subfamily KQT member 1 (Homo sapiens), P51787; hit rate 1.3% among 310,000;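 active = compounds whose thallium flux B-score, printed positive for inhibition, exceeds three library SD while starting fluorescence stays within three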;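 note: channel opened by potassium depolarization with thallium stimulus after 20 min compound exposure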
KCNK9 block: KCNK9 potassium channel inhibitors, primary screen, HEK293 cells, thallium flux | FluxOR thallium flux fluorescence; stronger effect = lower value | B-score at 10 µM | hit rate 1.2% among 310,000 | AID 488922, 2010;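 active = ratio B-score over 3 SD below the library mean, with starting fluorescence within 5 SD of its mean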;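 note: negative B-score means less thallium flux so channel inhibition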
KCNK3 inh: human KCNK3 channel inhibitors, primary screen, CHO cells, FluxOR thallium flux, B-score. Potassium channel subfamily K member 3 (Homo sapiens), O14649. FluxOR fluorescence; stronger effect = lower value. B-score at 10 µM. hit rate 0.84% among 340,000. AID 602410, 2012;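 active = B-score under library mean minus 4 SD, starting fluorescence ratio at most library mean plus 5 SD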;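 note: more negative B-score means stronger inhibition of thallium flux through KCNK3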
KCNQ1 pot: potentiators or activators of KCNQ1 channel, primary screen, cell-based, thallium flux, high-throughput; Potassium voltage-gated channel subfamily KQT member 1 (Homo sapiens), P51787; CHO-K1 KCNQ1, thallium flux FluxOR fluorescence; stronger effect = higher value; B-score at 10 µM; hit rate 0.35% among 310,000;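 active = fluorescence ratio B-score, a plate-corrected score, at least three library SD, with initial intensity B-score within 5 SD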
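System: CHO-K1 cells stably expressing KCNQ1 / Medium: assay buffer for compound exposure, DMSO matched across wells / Reagent: thallium- and potassium-containing depolarizing buffer / Compound: one concentration, matched DMSO / Incubation: 20 min compound pretreatment at room temperature / Measured by: kinetic FluxOR fluorescence, 10 s baseline plus 110 s post-stimulus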
hERG protect: hERG rescue from dofetilide block, primary screen, cell-based, CHO-hERG, FluxOR thallium flux, dofetilide IC70; AID 1511, 2009; Voltage-gated inwardly rectifying potassium channel KCNH2 (Homo sapiens), Q12809; activation (rescue from dofetilide block), less the hit threshold, % at 10 µM; hit rate 0.51% among 310,000; dofetilide IC70 present;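 active = activation above the mean of controls blocked by dofetilide plus 5 SD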;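 note: thallium influx through hERG after potassium depolarization seen as dye fluorescence rise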
Kir21 inh: inhibitors of mouse Kir2.1 inward-rectifier potassium channel | Inward rectifier potassium channel 2 (Mus musculus), P35561 | B-score at 10 µM | hit rate 0.85% among 310,000 | HEK293-Kir2.1, FluxOR thallium flux fluorescence; stronger effect = lower value;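 active = fluorescence ratio B-score at or below minus 3 SD of library scores, with starting-brightness B-score within 2 SD, cut at about -4.2 in these data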;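 note: channel flux triggered by added potassium and thallium sulfate stimulus; B-score of peak minus minimum fluorescence over baseline after thallium stimulus; more negative B-score means stronger Kir2.1 block with less thallium influx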
Of the large screens only hits and unclear results are named; the others gave an inactive call. Only some compounds are listed: those with a hit (about 3.7% of all), similar ones and a draw of the others.

COc1cc(C(C)=O)ccc1OCC(=O)N1CCc2ccccc2C1	none
COc1ccc(-c2cnc3n2CCCCC3)cc1	none
CCC(NC(=O)c1[nH]c(C)c(C(C)=O)c1C)c1ccc(Br)cc1 (configuration not stated)	KCNQ1 block 6
COc1cc(C(=O)Nc2nc(-c3ccc(Cl)cc3)c(C)s2)ccc1OCC(=O)Nc1ccc(F)cc1	none
O=C(NCc1ccc(Cl)cc1)c1cnn2ccccc12	none
O=[N+]([O-])c1ccccc1OCC(O)CN1CCN(CC(O)COc2ccccc2[N+](=O)[O-])CC1 (configuration not stated)	KCNQ1 block 11
CC1(c2nnc(-c3ccc(Cl)cc3)o2)CC(c2c(Cl)cccc2Cl)=NO1 (configuration not stated)	KCNK9 block -7.6
CCc1ccc(NC(=O)C(=O)NNC(=O)c2ccc(OC)cc2)cc1	KCNQ1 pot 77, hERG protect 36
COc1ccc2[nH]c3c(N4CC(C)OC(C)C4)ncnc3c2c1 (configuration not stated)	none (no result: KCNK3 inh)
CCOC(=O)Cn1c(S(=O)(=O)Cc2ccc(Cl)cc2)nc(-c2ccccc2)c1-c1ccccc1	KCNK9 block -6.76
O=C(c1ccccc1)c1cccc(NC(=O)c2ccco2)c1	none
Cc1ccccc1NC(=O)CN1C(=O)S/C(=C\c2ccc(-c3cccc(C(=O)O)c3C)o2)C1=O	hERG protect 11
CCn1cc(CCC(=O)NCc2cccc(OC)c2OC)c2ccccc21	hERG protect 6.4
CN(C)S(=O)(=O)c1ccc(Cl)c(NC(=O)C2CCN(S(=O)(=O)c3cccs3)CC2)c1	none (no result: KCNQ1 block, KCNK9 block, KCNQ1 pot, hERG protect, Kir21 inh)
CCc1cc(/C(Cc2ccccn2)=N\O)c(O)cc1O	Kir21 inh -5.6
CCc1sc(C(=O)Nc2cc(S(=O)(=O)N3CCOCC3)ccc2OC)cc1C	none (no result: KCNQ1 block, KCNK9 block, KCNQ1 pot, hERG protect, Kir21 inh)
COC(=O)CCC(NS(=O)(=O)OCC(Cl)(Cl)Cl)c1ccccc1 (configuration not stated)	none
O=C(Nc1cccc(-c2nc3ccccc3s2)c1)c1cc(-n2cnnc2)ccc1Cl	KCNQ1 block 6
COC(=O)C1=C(C)N(Cc2ccccc2)C(=NCc2ccc(OC)cc2)N[C@H]1c1cccc(F)c1	Kir21 inh -9.59
CCOc1ccc(OCC)c(NC(=O)CCCN2C(=O)c3cccnc3C2=O)c1	hERG protect 7.5
O=C(Nc1cccc([N+](=O)[O-])c1)NC1CCCCCCC1	KCNQ1 block 7
CC(=O)Nc1ccc(NC(=S)Nc2ccc(Br)cc2)cc1	KCNQ1 block 6
CCOC(=O)c1c(NC(=O)c2nn(CC)cc2Br)c(C#N)cn1-c1ccccc1	KCNK3 inh -11
Cn1c(Sc2ccccc2Cl)c(C=O)c2ccccc21	KCNQ1 block 11
O=C(C1CCC1)N1CCN(S(=O)(=O)c2ccc(Br)cc2Cl)CC1	none
CCN(C(=O)c1cc2c(=O)[nH]c3ccc(C)cc3c2s1)c1ccccc1F	KCNQ1 pot 26, hERG protect 9.2
C=C(C)Cn1c(SCC#N)nc2ccccc2c1=O	none
CCC(C(=O)Nc1cc(Cl)ccc1OC)c1ccccc1 (configuration not stated)	KCNK9 block -7.32
CN(C)CCN(Cc1ccccc1)S(=O)(=O)c1ccc2c(c1)n(C)c(=O)c(=O)n2C	KCNK9 block -7
COc1cc(CNC2CCCCCC2)cc(OC)c1O	none
Cc1cc2[nH]c3c(c[n+](C)c4ccccc34)c2cc1C	Kir21 inh -7.8
O=[N+]([O-])c1ccc2oc(C(O)c3cccc(Cl)c3)cc2c1 (configuration not stated)	KCNQ1 block 9
CN1CCN(Cc2cc(=O)oc3cc4c(cc23)CCC4)CC1	none
O=[N+]([O-])c1ccccc1CN1CCN(S(=O)(=O)Cc2ccccc2)CC1	none
CCOC(=O)C1CCCN(C(=O)c2ccc(Cn3c(=S)[nH]c4cc(C(=O)OC)ccc4c3=O)cc2)C1 (configuration not stated)	hERG protect 6.6
O=[N+]([O-])c1ccc(S(=O)(=O)N2CCSC2c2ccco2)cc1 (configuration not stated)	Kir21 inh -4.6

From PubChem
